Results as given in paper PMC11615718 (RSC Advances, 2024).
“And” between values parts separate entries of the source, which are not always exact repeats. Equal entries are not always repeated. Where two headings read alike, the source gives them in different places.

Tests used:
KCa3.1 channel = KCa3.1 channel (Homo sapiens, UniProt O15554+P0DP23); assay: QPatch-HTX patch-clamp, KCa3.1 activation; assay type: cell-based
In short: (§1)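 Automated whole-cell patch clamp on a QPatch-HTX. Test compound came from 10 mM DMSO stocks, diluted in fixed ratios into each channel's own extracellular solution, over 300 nM to 30 μM. Each current slope was the mean of five measurements at the end of each liquid period. Activation was normalised per cell to a saturating 30 μM activator applied before washout; otherwise currents were normalised to the last vehicle period. Hill fit used ≥3 cells.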

KCa2.2 = KCa2.2 (Rattus norvegicus, UniProt P70604); assay: QPatch-HTX patch-clamp, KCa2.2; assay type: cell-based
Chain of KCa2.2 (P70604 whole entry): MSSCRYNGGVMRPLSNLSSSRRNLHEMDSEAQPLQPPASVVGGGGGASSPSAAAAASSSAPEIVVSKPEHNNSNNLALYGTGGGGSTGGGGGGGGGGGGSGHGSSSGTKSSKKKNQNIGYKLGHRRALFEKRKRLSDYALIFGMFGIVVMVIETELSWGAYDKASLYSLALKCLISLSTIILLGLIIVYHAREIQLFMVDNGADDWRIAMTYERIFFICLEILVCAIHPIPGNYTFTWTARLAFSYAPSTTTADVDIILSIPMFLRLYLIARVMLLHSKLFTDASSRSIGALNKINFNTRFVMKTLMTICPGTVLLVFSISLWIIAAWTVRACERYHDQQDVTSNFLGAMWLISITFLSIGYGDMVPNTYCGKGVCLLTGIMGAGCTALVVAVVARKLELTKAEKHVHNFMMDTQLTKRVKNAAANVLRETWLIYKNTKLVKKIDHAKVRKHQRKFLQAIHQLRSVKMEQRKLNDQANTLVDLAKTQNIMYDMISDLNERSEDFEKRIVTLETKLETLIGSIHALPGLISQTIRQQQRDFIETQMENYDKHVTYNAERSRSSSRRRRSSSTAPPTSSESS
In short: as §1

KCa2.3 = KCa2.3 (Homo sapiens, UniProt Q9UGI6); assay: QPatch-HTX patch-clamp, KCa2.3; assay type: cell-based
Chain of KCa2.3 (Q9UGI6 whole entry): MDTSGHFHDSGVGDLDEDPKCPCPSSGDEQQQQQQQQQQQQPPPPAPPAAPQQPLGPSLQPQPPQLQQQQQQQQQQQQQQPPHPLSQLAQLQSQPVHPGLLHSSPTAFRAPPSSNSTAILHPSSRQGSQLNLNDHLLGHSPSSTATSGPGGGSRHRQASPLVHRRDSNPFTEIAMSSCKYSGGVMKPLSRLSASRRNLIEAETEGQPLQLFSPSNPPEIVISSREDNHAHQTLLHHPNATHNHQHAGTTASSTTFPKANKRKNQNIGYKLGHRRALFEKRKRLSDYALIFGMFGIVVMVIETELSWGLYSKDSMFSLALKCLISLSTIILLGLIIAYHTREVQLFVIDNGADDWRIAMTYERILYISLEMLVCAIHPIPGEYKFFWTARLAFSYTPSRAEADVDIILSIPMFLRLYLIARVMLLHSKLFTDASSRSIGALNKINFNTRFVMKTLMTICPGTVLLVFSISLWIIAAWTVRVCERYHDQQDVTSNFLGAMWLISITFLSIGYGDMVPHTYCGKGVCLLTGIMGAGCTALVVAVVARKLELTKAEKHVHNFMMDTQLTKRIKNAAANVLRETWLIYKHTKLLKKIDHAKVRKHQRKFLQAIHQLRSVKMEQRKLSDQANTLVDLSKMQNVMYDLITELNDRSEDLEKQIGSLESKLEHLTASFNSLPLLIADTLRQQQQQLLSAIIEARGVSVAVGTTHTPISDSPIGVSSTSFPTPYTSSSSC
In short: as §1

[1] = up to 30 mg kg^−1 i.p., Sprague-Dawley rats; cited from earlier work
[2] = up to 30 mg kg^−1 i.p., mice; cited from earlier work
[3] = experimental mice; cited from earlier work
[4] = test system: small-conductance Ca2+-activated KCa2 channels; conditions: cited from earlier work
[5] = Solubility in DMSO by UV-Vis spectrophotometry; assay type: physicochemical
In short: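 Excess test compound (50 mg) was shaken in 500 μL DMSO at 1000 rpm for 24 h, then filtered through 0.22 μm and diluted 100-fold in DMSO. Concentration came from absorbance at the peak, read against a blank-corrected calibration curve at 345 nm. Standards were serial dilutions in DMSO from 0.5 to 0.007 mg mL−1.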

[6] = 14-day i.p. tolerability in mice; assay type: in vivo, C57BL/6 mice; conditions: 30 mg kg^−1 i.p. daily for 14 days, female C57BL/6
In short: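 Female C57BL/6 mice (6–7 weeks old, n = 6 per group) got test compound at 6 mg mL−1 in 3% DMSO + 97% peanut oil. The preparation was thawed, heated to ~60 °C and cooled before dosing. Dose was ~100 μL i.p. (30 mg kg−1) once daily for 14 days; vehicle-injected controls. Body weight was taken every 2–4 days. At day 14, serum AST was measured by colorimetric kit, and organs were paraffin-embedded and H&E-stained.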

[7] = Tissue biodistribution by LC-MS after 14-day dosing; assay type: in vivo, C57BL/6 mice; conditions: female, C57BL/6, mouse, ip, 30 mg kg^−1
In short: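 After 14 days of daily i.p. dosing (30 mg kg−1 in 3% DMSO/97% peanut oil), brain, kidney and liver were harvested at termination. Pre-weighed organs were homogenised in methanol:dichloromethane (1:1), held 30 min at 4 °C and spun 10 min at 14000 rpm, 4 °C. LC-MS used a C18 column at 40 °C and 0.3 mL min−1, with a water/acetonitrile (0.1% formic acid) gradient from 20% to 95% B over a 10 min run.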

[8] = Plasma pharmacokinetics after single i.p. dose; assay type: in vivo, BALB/c mice; conditions: 30 mg kg^−1 i.p.
In short: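 Female BALB/c mice (7–9 weeks old, n = 4 per time point) received a single i.p. dose of 30 mg kg−1 in 3% DMSO + 97% peanut oil. Blood was taken at 0, 0.25, 0.5, 1, 2, 4, 8 and 24 h. Plasma (20 μL) was mixed with 60 μL methanol:dichloromethane (1:1), then test compound was quantified by LC-MS on a C18 column with a water/acetonitrile (0.1% formic acid) gradient.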

Chain of KCa3.1 channel (O15554 whole entry, one chain of several): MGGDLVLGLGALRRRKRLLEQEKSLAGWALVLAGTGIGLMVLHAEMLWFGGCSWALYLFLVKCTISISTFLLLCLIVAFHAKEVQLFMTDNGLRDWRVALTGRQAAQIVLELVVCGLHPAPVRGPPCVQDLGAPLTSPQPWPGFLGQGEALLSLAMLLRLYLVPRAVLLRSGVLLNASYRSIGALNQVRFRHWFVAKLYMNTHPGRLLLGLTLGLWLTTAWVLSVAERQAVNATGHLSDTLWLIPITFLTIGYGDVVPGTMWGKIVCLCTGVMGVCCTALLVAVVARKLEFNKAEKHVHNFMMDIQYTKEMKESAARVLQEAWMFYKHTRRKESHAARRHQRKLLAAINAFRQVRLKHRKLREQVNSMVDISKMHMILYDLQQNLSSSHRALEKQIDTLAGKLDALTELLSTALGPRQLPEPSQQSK

EC50 (KCa3.1 channel) [µM] | EC50 (KCa2.2) [µM] | EC50 (KCa2.3) [µM] | solubility at 24 h [5] | concentration at 14 days ([7]; kidney) [ng/g] | concentration at 14 days ([7]; liver) [ng/g] | Cmax relative to EC50 for KCa3.1 activation ([8]; at 15 min) | MRTlast ([8]; female BALB/c mice, plasma) [h] | circulating half-life (t1/2) ([8]; female BALB/c mice, plasma) [h] | Cmax ([8]; female, BALB/c, mouse, plasma, ip, 30 mg/kg, peak plasma concentration (Cmax), female BALB/c mice, at 15 min) | SMILES | Tolerability [1] | Tolerability [2] | Effect on blood pressure [3] | Selectivity for KCa3.1 over KCa2 channels [4] | Change in serum aspartate aminotransferase (AST) vs vehicle [6] | Mouse body weight loss vs vehicle [6]
1.7 | 11.9 | 29.3 |  |  |  |  |  |  |  | Nc1nc2c(cc(C(F)(F)F)c3ncccc32)s1 [NKV-104, 5-(trifluoromethyl)thiazolo[4,5-f]quinolin-2-amine] |  |  |  |  |  | 
 |  |  |  |  |  |  |  |  |  | Nc1nc2c(ccc3ccccc32)s1 [SKA-31, Naphtho[1,2-d]thiazol-2-ylamine] | well-tolerated | well-tolerated | lowered blood pressure | lacked selectivity |  | 
1.9 |  |  | 40600 µg/mL and 189000 µM | 60.7 | 22.5 | about 15 times | 4.82 | 2.84 | 6290 ng/mL and 29.2 µM | Cc1cc2sc(N)nc2c2cccnc12 [SKA-346, 5-methyl-[1,3]thiazolo[4,5-f]quinolin-2-amine] |  |  |  |  | did not cause any significant change | no significant mouse body weight loss
